Published values pooled from the literature.
Each line is one published result; the experiments were not run side by side.
Observed: cell growth or viability

OCc1ccc(-c2nn(Cc3ccccn3)c3cccnc23)o1
IC50 (HuCCT-1; ATP luminescence): > 46 µM

CC1(P2(=O)CCCCC2)C=CCC=C1
IC50 (HaCaT; MTT; 72 h): > 100 µM

COc1cc(C2C3=C(COC3=O)N(CCO)c3cc4c(cc32)CCC4)cc(OC)c1OC (centres unmarked)
IC50 (E0771; ATP luminescence; 48 h): 0.039 µM

COc1cccc2c1C(=O)c1c(O)c3c(c(O)c1C2=O)C[C@@](O)(C(=O)CO)C[C@@H]3O[C@H]1C[C@H](N)[C@H](O)[C@H](C)O1
IC50 (HaCaT; MTT; 72 h): 0.3 µM

CCCCn1cnc2ccc(-c3ccc(NC(=O)Nc4ccc(C)cc4)nc3)cc2c1=O
IC50 (HCC827; CCK-8; 72 h): 9.15 µM

O=C1CS/C(=N\c2ccccc2Cl)N1c1nnc(-c2ccc(C(F)(F)F)cc2/N=C2\SCC(=O)N2c2ccccc2Cl)s1
IC50 (WI-38; MTT): 49.2 µM

O=c1[nH]cc(F)c(=O)[nH]1
IC50 (HaCaT; SRB): 0.05 µg/mL

OCc1ccc(-c2nn(Cc3ccccn3)c3ccccc23)o1
IC50 (HuCCT-1; ATP luminescence): > 46 µM

CNC(=O)c1ccccc1Nc1cc(Nc2ccc(N3CCOCC3)cc2OC)ncc1C(F)(F)F
IC50 (ASPC1; MTT; 48 h): 3.19 µM

CCCCn1cnc2ccc(-c3ccc(NC(=O)Nc4ccc(CC)cc4)nc3)cc2c1=O
IC50 (HCC827; CCK-8; 72 h): > 10 µM

CC1=CC(=O)C(C(C)C)=CC1=O
IC50 (SNB-19; SRB; 48 h): 56.9 µM

NCc1ccc(-c2nn(Cc3ccncc3)c3ccccc23)o1
IC50 (HuCCT-1; ATP luminescence): > 46 µM

Nc1c([I+]c2ccccc2)c(=O)oc2ccccc12
IC50 (HaCaT; MTT; 48 h): 65.4 µM

CCCCn1cnc2ccc(-c3ccc(NC(=O)C4CCC4)nc3)cc2c1=O
IC50 (HCC827; CCK-8; 72 h): 6.31 µM

O=C1CS/C(=N\c2cc(C(F)(F)F)ccc2-c2nnc(N3C(=O)CS/C3=N\c3ccc(F)cc3)s2)N1c1ccc(F)cc1
IC50 (WI-38; MTT): 19.2 µM

CCCn1cnc2ccc(-c3ccc(NC(=O)CNC(C)C)nc3)cc2c1=O
IC50 (HCC827; CCK-8; 72 h): > 10 µM

CC(C)[C@@H]1NC(=O)[C@H](Cc2c[nH]cn2)NC1=O
IC50 (ASPC1; SRB): > 15 µM

COc1ccccc1Cn1nc(-c2ccc(CO)o2)c2ccccc21
IC50 (HuCCT-1; ATP luminescence): > 46 µM

C=CC(C)(C)c1[nH]cnc1/C=C1/NC(=O)[C@H](C(C)C)NC1=O
IC50 (ASPC1; SRB): > 15 µM

Cc1ccc(NC(=O)Nc2ccc(-c3ccc4ncn(Cc5ccccc5)c(=O)c4c3)cn2)cc1
IC50 (HCC827; CCK-8; 72 h): > 10 µM

O=P1(c2ccccc2)CCCCC1
IC50 (HaCaT; MTT; 72 h): > 100 µM

COc1cccc2c1C(=O)c1c(O)c3c(c(O)c1C2=O)C[C@@](O)(C(=O)CO)C[C@@H]3O[C@H]1C[C@H](N)[C@H](O)[C@H](C)O1
IC50 (HuCCT-1; 96 h): 0.0249 µM

COc1cnccc1Cn1nc(-c2ccc(CO)o2)c2ccccc21
IC50 (HuCCT-1; ATP luminescence): > 46 µM

CCCCCC(=O)Nc1ccc(-c2ccc3ncn(CCC)c(=O)c3c2)cn1
IC50 (HCC827; CCK-8; 72 h): 0.16 µM

COc1cccc(Cn2nc(-c3ccc(CO)o3)c3ccccc32)c1
IC50 (HuCCT-1; ATP luminescence): > 46 µM

O=C1CS/C(=N\c2cc(C(F)(F)F)ccc2-c2nnc(N3C(=O)CS/C3=N\c3cccc(Cl)c3)s2)N1c1cccc(Cl)c1
IC50 (WI-38; MTT): 47.1 µM

COc1cc(Cn2nc(-c3ccc(CO)o3)c3ccccc32)ccn1
IC50 (HuCCT-1; ATP luminescence): > 46 µM

O=C1CS/C(=N\c2ccccc2O)N1c1nnc(-c2ccc(C(F)(F)F)cc2/N=C2\SCC(=O)N2c2ccccc2O)s1
IC50 (WI-38; MTT): 32.3 µM

Cc1nc(Nc2ncc(C(=O)Nc3c(C)cccc3Cl)s2)cc(N2CC[C@H](O)C2)n1
IC50 (OCI-LY19; ATP luminescence; 72 h): > 10 µM

COc1cccc(N=C2SCC(=O)N2c2nnc(-c3ccc(C(F)(F)F)cc3N=C3SCC(=O)N3c3cccc(OC)c3)s2)c1
IC50 (WI-38; MTT): 82.1 µM

CCCCn1cnc2ccc(-c3ccc(NC(=O)NCC)nc3)cc2c1=O
IC50 (HCC827; CCK-8; 72 h): > 10 µM

O=C1CS/C(=N\c2ccc(F)cc2O)N1c1nnc(-c2ccc(C(F)(F)F)cc2/N=C2\SCC(=O)N2c2ccc(F)cc2O)s1
IC50 (WI-38; MTT): 20.5 µM

CCCn1cnc2ccc(-c3ccc(NC(=O)CC4CC4)nc3)cc2c1=O
IC50 (HCC827; CCK-8; 72 h): 0.91 µM

O=C1CSC(=Nc2cc([N+](=O)[O-])ccc2[N+](=O)[O-])N1c1nnc(-c2ccc(C(F)(F)F)cc2N=C2SCC(=O)N2c2cc([N+](=O)[O-])ccc2[N+](=O)[O-])s1
IC50 (WI-38; MTT): 89.2 µM

CC(C)[C@@H]1NC(=O)/C(=C/c2cnc[nH]2)NC1=O
IC50 (ASPC1; SRB): > 15 µM
